# According to ChEMBL document CHEMBL1152173, “Synthesis and in vitro evaluation of the antifungal activities of dihydropyrimidinones” (2008):
# The source made the active and inactive calls. The calls are words filed in the database; no cut-off is given here.
# Tests used:
# [1] = tested on: Trichoderma koningii; assay: Antifungal activity against Trichoderma koningii assessed as radial growth at 3% after 72 hrs by poison food technique of Flack relative to control; type: functional
# How it was run: (§1)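 Acetone stock added to molten sterilized PDA to final 0.5–7%, plated in 90 mm dishes with compound-free plates as control. Each plate was inoculated with a 9 mm disc from a 4-day-old culture, incubated at 25 ± 1 °C, and colony diameter measured at 24 h intervals. % inhibition = (control − treatment)/control × 100; three replicates averaged.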
# [2] = tested on: Trichoderma koningii; assay: Antifungal activity against Trichoderma koningii assessed as radial growth at 5% after 72 hrs by poison food technique of Flack relative to control; type: functional; how it was run: as §1
# [3] = tested on: Trichoderma koningii; assay: Antifungal activity against Trichoderma koningii assessed as radial growth at 7% after 72 hrs by poison food technique of Flack relative to control; type: functional; how it was run: as §1
# [4] = tested on: Trichoderma hamatum; assay: Antifungal activity against Trichoderma hamatum assessed as radial growth at 0.5% after 24 hrs by poison food technique of Flack relative to control; type: functional
# [5] = tested on: Trichoderma hamatum; assay: Antifungal activity against Trichoderma hamatum assessed as radial growth at 1% after 24 hrs by poison food technique of Flack relative to control; type: functional
# [6] = tested on: Trichoderma hamatum; assay: Antifungal activity against Trichoderma hamatum assessed as radial growth at 3% after 24 hrs by poison food technique of Flack relative to control; type: functional
# [7] = tested on: Trichoderma hamatum; assay: Antifungal activity against Trichoderma hamatum assessed as radial growth at 5% after 24 hrs by poison food technique of Flack relative to control; type: functional; how it was run: as §1
# [8] = tested on: Trichoderma hamatum; assay: Antifungal activity against Trichoderma hamatum assessed as radial growth at 7% after 24 hrs by poison food technique of Flack relative to control; type: functional; how it was run: as §1
# [9] = tested on: Trichoderma hamatum; assay: Antifungal activity against Trichoderma hamatum assessed as radial growth at 0.5% after 48 hrs by poison food technique of Flack relative to control; type: functional
# [10] = tested on: Trichoderma hamatum; assay: Antifungal activity against Trichoderma hamatum assessed as radial growth at 1% after 48 hrs by poison food technique of Flack relative to control; type: functional
# [11] = tested on: Trichoderma hamatum; assay: Antifungal activity against Trichoderma hamatum assessed as radial growth at 3% after 48 hrs by poison food technique of Flack relative to control; type: functional
# [12] = tested on: Trichoderma hamatum; assay: Antifungal activity against Trichoderma hamatum assessed as radial growth at 5% after 48 hrs by poison food technique of Flack relative to control; type: functional; how it was run: as §1
# [13] = tested on: Trichoderma hamatum; assay: Antifungal activity against Trichoderma hamatum assessed as radial growth at 7% after 48 hrs by poison food technique of Flack relative to control; type: functional; how it was run: as §1
# [14] = tested on: Trichoderma hamatum; assay: Antifungal activity against Trichoderma hamatum assessed as radial growth at 0.5% after 72 hrs by poison food technique of Flack relative to control; type: functional
# [15] = tested on: Trichoderma hamatum; assay: Antifungal activity against Trichoderma hamatum assessed as radial growth at 1% after 72 hrs by poison food technique of Flack relative to control; type: functional
# [16] = tested on: Trichoderma hamatum; assay: Antifungal activity against Trichoderma hamatum assessed as radial growth at 3% after 72 hrs by poison food technique of Flack relative to control; type: functional
# [17] = tested on: Trichoderma hamatum; assay: Antifungal activity against Trichoderma hamatum assessed as radial growth at 5% after 72 hrs by poison food technique of Flack relative to control; type: functional; how it was run: as §1
# [18] = tested on: Trichoderma hamatum; assay: Antifungal activity against Trichoderma hamatum assessed as radial growth at 7% after 72 hrs by poison food technique of Flack relative to control; type: functional; how it was run: as §1
# [19] = tested on: Trichoderma koningii; assay: Antifungal activity against Trichoderma koningii assessed as radial growth at 0.5% after 24 hrs by poison food technique of Flack relative to control; type: functional; how it was run: as §1
# [20] = tested on: Trichoderma koningii; assay: Antifungal activity against Trichoderma koningii assessed as radial growth at 1% after 24 hrs by poison food technique of Flack relative to control; type: functional; how it was run: as §1
# [21] = tested on: Trichoderma koningii; assay: Antifungal activity against Trichoderma koningii assessed as radial growth at 3% after 24 hrs by poison food technique of Flack relative to control; type: functional; how it was run: as §1
# [22] = tested on: Trichoderma koningii; assay: Antifungal activity against Trichoderma koningii assessed as radial growth at 5% after 24 hrs by poison food technique of Flack relative to control; type: functional; how it was run: as §1
# [23] = tested on: Trichoderma koningii; assay: Antifungal activity against Trichoderma koningii assessed as radial growth at 7% after 24 hrs by poison food technique of Flack relative to control; type: functional; how it was run: as §1
# [24] = tested on: Trichoderma koningii; assay: Antifungal activity against Trichoderma koningii assessed as radial growth at 0.5% after 48 hrs by poison food technique of Flack relative to control; type: functional; how it was run: as §1
# [25] = tested on: Trichoderma koningii; assay: Antifungal activity against Trichoderma koningii assessed as radial growth at 1% after 48 hrs by poison food technique of Flack relative to control; type: functional; how it was run: as §1
# [26] = tested on: Trichoderma koningii; assay: Antifungal activity against Trichoderma koningii assessed as radial growth at 3% after 48 hrs by poison food technique of Flack relative to control; type: functional; how it was run: as §1
# [27] = tested on: Trichoderma koningii; assay: Antifungal activity against Trichoderma koningii assessed as radial growth at 5% after 48 hrs by poison food technique of Flack relative to control; type: functional; how it was run: as §1
# [28] = tested on: Trichoderma koningii; assay: Antifungal activity against Trichoderma koningii assessed as radial growth at 0.5% after 72 hrs by poison food technique of Flack relative to control; type: functional; how it was run: as §1
# [29] = tested on: Trichoderma hamatum; assay: Antifungal activity against Trichoderma hamatum assessed as radial growth at 7% after 24 hrs by poison food technique of Flack; type: functional, organism-based
# How it was run: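 Poisoned-food method: acetone stock mixed into molten sterilized potato dextrose agar to final 0.5, 1, 3, 5 or 7%, poured into 90 mm plates. Plates were inoculated with a 9 mm mycelial disc from a 4-day-old pure culture and incubated at 25 ± 1 °C. Colony diameter (mm) was read every 24 h; mean of three replicates.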
# [30] = tested on: Aspergillus niger; assay: Antifungal activity against Aspergillus niger assessed as radial growth at 0.5% after 24 hrs by poison food technique of Flack relative to control; type: functional
# [31] = tested on: Aspergillus niger; assay: Antifungal activity against Aspergillus niger assessed as radial growth at 1% after 24 hrs by poison food technique of Flack relative to control; type: functional
# [32] = tested on: Aspergillus niger; assay: Antifungal activity against Aspergillus niger assessed as radial growth at 3% after 24 hrs by poison food technique of Flack relative to control; type: functional
# [33] = tested on: Aspergillus niger; assay: Antifungal activity against Aspergillus niger assessed as radial growth at 5% after 24 hrs by poison food technique of Flack relative to control; type: functional
# [34] = tested on: Aspergillus niger; assay: Antifungal activity against Aspergillus niger assessed as radial growth at 7% after 24 hrs by poison food technique of Flack relative to control; type: functional
# [35] = tested on: Aspergillus niger; assay: Antifungal activity against Aspergillus niger assessed as radial growth at 0.5% after 48 hrs by poison food technique of Flack relative to control; type: functional
# [36] = tested on: Aspergillus niger; assay: Antifungal activity against Aspergillus niger assessed as radial growth at 1% after 48 hrs by poison food technique of Flack relative to control; type: functional
# [37] = tested on: Aspergillus niger; assay: Antifungal activity against Aspergillus niger assessed as radial growth at 3% after 48 hrs by poison food technique of Flack relative to control; type: functional
# [38] = tested on: Aspergillus niger; assay: Antifungal activity against Aspergillus niger assessed as radial growth at 7% after 48 hrs by poison food technique of Flack relative to control; type: functional
# [39] = tested on: Aspergillus niger; assay: Antifungal activity against Aspergillus niger assessed as radial growth at 0.5% after 72 hrs by poison food technique of Flack relative to control; type: functional
# [40] = tested on: Aspergillus niger; assay: Antifungal activity against Aspergillus niger assessed as radial growth at 1% after 72 hrs by poison food technique of Flack relative to control; type: functional
# [41] = tested on: Aspergillus niger; assay: Antifungal activity against Aspergillus niger assessed as radial growth at 3% after 72 hrs by poison food technique of Flack relative to control; type: functional
# [42] = tested on: Aspergillus niger; assay: Antifungal activity against Aspergillus niger assessed as radial growth at 5% after 72 hrs by poison food technique of Flack relative to control; type: functional
# [43] = tested on: Trichoderma hamatum; assay: Antifungal activity against Trichoderma hamatum; type: functional
# [44] = tested on: Trichoderma koningii; assay: Antifungal activity against Trichoderma koningii; type: functional
# [45] = tested on: Aspergillus niger; assay: Antifungal activity against Aspergillus niger; type: functional
compound,measurement,setting,value
CCOC(=O)C1=C(C)NC(=S)NC1c1ccc(N(C)C)cc1 (stereo not given),inhibition (INH),[1],15.77%
same,inhibition (INH),[2],88.29%
same,inhibition (INH),[3],91.1%
same,inhibition (INH),[4],8.92%
same,inhibition (INH),[5],21.42%
same,inhibition (INH),[6],75%
same,inhibition (INH),[7],100%
same,inhibition (INH),[8],100%
same,inhibition (INH),[9],5.25%
same,inhibition (INH),[10],12.4%
same,inhibition (INH),[11],74.44%
same,inhibition (INH),[12],100%
same,inhibition (INH),[13],100%
same,inhibition (INH),[14],8.39%
same,inhibition (INH),[15],13.9%
same,inhibition (INH),[16],40.39%
same,inhibition (INH),[17],96.68%
same,inhibition (INH),[18],97.57%
same,inhibition (INH),[19],0%
same,inhibition (INH),[20],3.84%
same,inhibition (INH),[21],41.69%
same,inhibition (INH),[22],92.3%
same,inhibition (INH),[23],100%
same,inhibition (INH),[24],0%
same,inhibition (INH),[25],0%
same,inhibition (INH),[26],18.75%
same,inhibition (INH),[27],86.21%
same,inhibition (INH),[28],0%
same,Activity,[29],Active
same,inhibition (INH),[30],0%
same,inhibition (INH),[31],13.6%
same,inhibition (INH),[32],30%
same,inhibition (INH),[33],100%
same,inhibition (INH),[34],100%
same,inhibition (INH),[35],0%
same,inhibition (INH),[36],0%
same,inhibition (INH),[37],40%
same,inhibition (INH),[38],100%
same,inhibition (INH),[39],0%
same,inhibition (INH),[40],0%
same,inhibition (INH),[41],51.98%
same,inhibition (INH),[42],78.39%
same,MIC,[43],0.025 µg/mL
same,MIC,[44],0.025 µg/mL
same,MIC,[45],0.35 µg/mL
CCOC(=O)C1=C(C)NC(=S)NC1c1ccccc1O (stereo not given),inhibition (INH),[1],32.71%
same,inhibition (INH),[2],88.33%
same,inhibition (INH),[3],91.05%
same,inhibition (INH),[4],26.41%
same,inhibition (INH),[5],49.73%
same,inhibition (INH),[6],81.13%
same,inhibition (INH),[7],100%
same,inhibition (INH),[8],100%
same,inhibition (INH),[9],6.18%
same,inhibition (INH),[10],51.46%
same,inhibition (INH),[11],80.94%
same,inhibition (INH),[12],100%
same,inhibition (INH),[13],100%
same,inhibition (INH),[14],0%
same,inhibition (INH),[15],38.22%
same,inhibition (INH),[16],76.44%
same,inhibition (INH),[17],97.52%
same,inhibition (INH),[18],98.35%
same,inhibition (INH),[19],0%
same,inhibition (INH),[20],12.35%
same,inhibition (INH),[21],50.39%
same,inhibition (INH),[22],100%
same,inhibition (INH),[23],100%
same,inhibition (INH),[24],0%
same,inhibition (INH),[25],0%
same,inhibition (INH),[26],4.18%
same,inhibition (INH),[27],91.4%
same,inhibition (INH),[28],0%
same,Activity,[29],Active
same,inhibition (INH),[30],0%
same,inhibition (INH),[31],20.12%
same,inhibition (INH),[32],54.95%
same,inhibition (INH),[33],62.46%
same,inhibition (INH),[34],62.46%
same,inhibition (INH),[35],0%
same,inhibition (INH),[36],0%
same,inhibition (INH),[37],38.16%
same,inhibition (INH),[38],61.83%
same,inhibition (INH),[39],0%
same,inhibition (INH),[40],0%
same,inhibition (INH),[41],23.37%
same,inhibition (INH),[42],31.92%
same,MIC,[43],0.025 µg/mL
same,MIC,[44],0.025 µg/mL
same,MIC,[45],0.025 µg/mL
